Screens (PubChem)
Sampled rows, rich in hits. Any-hit rate of the full collection: about 3.3%.
ABCB6 inh 2: blocks the human ABCB6 transporter; K562-ABCB6 porphyrin accumulation, flow cytometry, 1 h; active compounds read low; fluorescence ratio to DMSO, % at 10 µM; actives 0.19% (n = 360,000); AID 602162;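 active means fluorescence ratio to DMSO below 75%, the collection mean minus 3 SD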;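 further: signal is porphyrin accumulated inside mitochondria; lower ratio means ABCB6 inhibition with less porphyrin fluorescence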
NRP1-CendR mod: modulators of CendR peptide binding to human neuropilin-1; O14786; actives 0.85% (n = 360,000); FAM-RPARPAR peptide binding to NRP-1, fluorescence polarization; AID 602438; inhibition, % at 25 µM;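 active means inhibition or corrected inhibition above about 18%, plus a signal ratio from 0.5 to 1.5, limit read from the data, passing the limit was not always enough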
Myeloid diff 2: compounds promoting myeloid differentiation; ER-HoxA9 myeloid progenitors, lysozyme-GFP differentiation, flow cytometry; calls only at 10 µM; actives 1% (n = 360,000); AID 624256;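 active means normalized GFP-positive differentiation at or above the plate's own cutoff, the solvent-only control mean plus 3 SD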;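 further: cells exposed to compound for four days before flow analysis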
Arr AP2 block: human beta-arrestin and AP2 interaction inhibition. FITC-arrestin peptide / GST-AP2 beads, flow cytometry; AP2 beta2 appendage carries R879A mutation. inhibition, % at 10 µM. actives 0.31% (n = 340,000). AID 504490;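 active means inhibition above a set limit, near 3 SD of compounds lacking own fluorescence, cut at about 54% in these data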
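Material – GST-tagged AP2 beta2-adaptin appendage (R879A) on 4 µm glutathione beads · Probe or stimulus – fluorescein-tagged arrestin peptide at 50 nM final · Timing – 12 min plus 1 h, RT · Detection – bead flow cytometry, FITC channel · Read-out basis – inhibition as reduced fluorescein signal on beads, percent · Medium – PBS plus Tween 20 (0.05%) and BSA (0.1%)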
Granule exo inh: lytic granule exocytosis inhibition | TALL-104 LAMP-1 surface exposure, flow cytometry; cells stimulated with thapsigargin and PMA | inhibition, % at 10 µM | actives 0.66% (n = 360,000);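 active means inhibition above about 55%, limit read from the data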
ATG4B inhibitor: inhibitors of human ATG4B cysteine protease; Q9Y4P1; ATG4B cleavage of LC3-PLA2, NBD-HPC fluorescence, 1 h; inhibition, % at 8.33 µM; actives 0.51% (n = 340,000); in the data active means inhibition above about 40%
Of the large screens only hits and unclear results are named; the others gave an inactive call.

Cc1ccc(NC(=O)COc2cccc3ccccc23)c(O)c1	none
CC1OC(OC2C(Oc3c(-c4ccc(O)cc4)oc4cc(O)cc(O)c4c3=O)OC(COC3O[C@@H](C)[C@H](O)[C@@H](O)C3O)C(O)C2O)C(O)C(O)C1O (stereo partly specified)	none
Cc1ccc(CN2CC(C(=O)N(CC(C)C)c3c(N)n(Cc4ccccc4)c(=O)[nH]c3=O)CC2=O)cc1 (stereo unspecified)	none
O=C(CCS(=O)(=O)c1ccccc1)Nc1nc(-c2cccs2)cs1	Myeloid diff 2 active
CCOC(=O)C1=C(COC(=O)/C=C/c2ccc(OC)c(OC)c2)NC(=O)NC1C (stereo unspecified)	none
CC(=O)N1CCOc2ccc(S(=O)(=O)NC[C@H]3O[C@@H](n4ccc(=O)[nH]c4=O)[C@H](O)[C@@H]3O)cc21	none
C/C=C(/C)C(=O)O[C@@H]1[C@H](OC(C)=O)c2c(ccc3ccc(=O)oc23)OC1(C)C	Granule exo inh 60.9
O=C(O)CCCN1C(=O)/C(=C/C=C/c2ccco2)SC1=S	ATG4B inhibitor 52.2
CCOC(=O)/C(C#N)=C\c1ccc(N2CCN(C/C=C/c3ccccc3)CC2)cc1	Myeloid diff 2 active
COc1cccc2sc(=NC(=O)CS(=O)(=O)c3ccc(F)cc3)n(C)c12	none
c1cnc2nc3c4ccccc4c4ccccc4c3nc2c1	Myeloid diff 2 active
Cc1ccc(NS(=O)(=O)c2ccc(C(=O)NCc3cccnc3)cc2)cc1	NRP1-CendR mod 20.9
COC(=O)[C@H]1CN(C(=O)c2ccccc2)C(=O)N1	NRP1-CendR mod 25
O=C(c1ccc(Cl)s1)N1CCCC1	Myeloid diff 2 active
CCc1nc2c(OCc3cccc(Cl)c3)cccn2c1N(C)C(C)=O	none (no result: Arr AP2 block, ATG4B inhibitor)
CCN(CCn1cccn1)C(=O)CCc1nnc(Cc2c[nH]c3ccccc23)o1	NRP1-CendR mod 21.1
CCC(C(=O)OCC(=O)NCc1ccc2c(c1)OCO2)c1ccccc1 (stereo unspecified)	none
CC1(C)CC(=O)C(C(c2cc([N+](=O)[O-])ccc2Cl)C2C(=O)CC(C)(C)CC2=O)C(=O)C1	none
COC(=O)c1c(NC(=O)CCCC(=O)O)sc(C)c1C	none
Nc1ncnc2c1ncn2[C@@H]1O[C@H](CO)[C@@H](O)[C@H]1O	Myeloid diff 2 active
Cc1cc(OCC(=O)NCCCn2ccnc2)c2c(C)cc(=O)oc2c1	NRP1-CendR mod 20
CCOC(=O)c1ccc(S(=O)(=O)N2CCC(N3CCCCC3)CC2)cc1	none
C/C(=N\NC(=O)c1cc(O)ccc1O)c1cccc(NC(=O)c2cccc(Cl)c2)c1	NRP1-CendR mod 23
CN1CCc2c(sc3c2C(=O)NC(c2ccc(-c4ccc(Cl)cc4)o2)N3)C1 (stereo unspecified)	Myeloid diff 2 active
COc1ccc(NC(=O)Nc2nnc(C(C)(C)C)s2)cc1	Myeloid diff 2 inconclusive
CCOC(=O)C1=C(C)N(CCCC(=O)O)C(=O)NC1c1ccc(OC)cc1 (stereo unspecified)	NRP1-CendR mod 26
O=C(Nc1cc(S(=O)(=O)Nc2ccc(Cl)cc2)ccc1N1CCCCC1)c1ccc(F)cc1Cl	none
CS(=O)(=O)c1ccc2nc(NC(=O)CCNC(=O)c3ccc(Cl)cc3)sc2c1	none
O=C(CC1Sc2ncnn2C1=O)Nc1ccc(Cl)cc1 (stereo unspecified)	none (no result: ABCB6 inh 2, NRP1-CendR mod, Myeloid diff 2, Arr AP2 block, Granule exo inh)
CC1(C)CC(=O)C=C(Nc2ccc(O)c(C(=O)O)c2)C1	none
Cc1ccc(-n2ncc(C(=O)Nc3cc(Cl)cc(Cl)c3)c2C2CCNCC2)cc1C	Granule exo inh 88.1
COc1cc(/C=C2\SC(=O)N(CCN)C2=O)ccc1OS(=O)(=O)c1cc(C)ccc1C	Granule exo inh 73
CCCCNC(=O)c1cc2c(=O)n3cccc(C)c3nc2n(Cc2ccccc2)c1=N	Myeloid diff 2 active
CC1=C(C(=O)OCc2ccccc2)C(c2ccc([N+](=O)[O-])cc2)NC(=O)N1CCCC(=O)O (stereo unspecified)	NRP1-CendR mod 33, Granule exo inh 62
NC(=O)c1ccc(N2CCN(c3ccccc3O)CC2)c([N+](=O)[O-])c1	none
Cc1ccc(C2=NN(C(=O)CSc3nccn3C)C(c3ccco3)C2)cc1 (stereo unspecified)	Myeloid diff 2 active
C=CCNc1nc(-c2cccc(OC)c2O)nc2ccccc12	none
Cc1ccc(C(CNC(=O)c2ccc(Br)o2)N2CCN(C)CC2)cc1 (stereo unspecified)	none
COc1ccc(Nc2nccc(-c3cccc(N)c3)n2)cc1	NRP1-CendR mod 20
COc1ccc(NC(=O)C2(C)CCN2Cc2ccc3ccccc3c2)cc1OC (stereo unspecified)	none (no result: Arr AP2 block, ATG4B inhibitor)
Cc1cccc(NC(=O)COc2cccc3c2CCN(C)C3=O)c1C	none
